# Legend:
# [1] = biological target: Epidermal growth factor receptor (Homo sapiens, UniProt P00533, L861Q); test: Binding affinity to human partial length EGFR L861Q mutant (R669 to V1011 residues) expressed in bacterial expression system by KinomeScan assay
# Procedure, shortened: (§1)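 Competition binding against an immobilized active-site-directed ligand. Bound kinase is quantified by qPCR of its DNA tag. Kd values come from duplicate 11-point dose-response curves.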
# [2] = biological target: Cytoplasmic tyrosine-protein kinase BMX (Homo sapiens) (UniProt P51813); test: Inhibition of probe binding to BMX (unknown origin) using rabbit reticulate lysate system at 250 nM after 1 hr by luminescence assay relative to control
# [3] = biological target: Epidermal growth factor receptor (Homo sapiens, UniProt P00533, L747-T751DEL); test: Binding affinity to human partial length EGFR L747-T751del/Sins mutant expressed in bacterial expression system by KinomeScan assay; procedure, shortened: as §1
# [4] = biological target: Epidermal growth factor receptor (Homo sapiens, UniProt P00533, G719C); test: Binding affinity to human partial length EGFR G719C mutant (R669 to V1011 residues) expressed in bacterial expression system by KinomeScan assay; procedure, shortened: as §1
# [5] = biological target: Tyrosine-protein kinase Tec (Homo sapiens) (UniProt P42680); test: Inhibition of probe binding to TEC (unknown origin) using rabbit reticulate lysate system at 250 nM after 1 hr by luminescence assay relative to control
# [6] = biological target: Epidermal growth factor receptor (Homo sapiens, UniProt P00533, L858R); test: Binding affinity to human partial length EGFR L858R mutant (R669 to V1011 residues) expressed in bacterial expression system under full equilibrating condition by scanKINETIC assay
# Procedure, shortened: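 Binding kinetics are read from Kd values measured under four dose-response arms. Arm A is full equilibration. Arm B is equilibrate, then 3-fold dilution, then equilibrate. Arm C is partial equilibration. Arm D is predilution followed by full equilibration. Comparing the arms assesses reversibility of binding.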
# [7] = tested on: MOLT-4; test: cells; type: functional; conditions: Homo sapiens, MOLT-4, 48 h
# [8] = species on record: Homo sapiens; test: Selectivity ratio, ratio of IC50 for probe binding to HER2 (unknown origin) to IC50 for probe binding to EGFR L858R mutant (unknown origin)
# Procedure, shortened: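 Ratio of two IC50 values measured in the rabbit reticulocyte lysate competition binding assay: HER2 and EGFR L858R. Each IC50 comes from displacement of an active-site-dependent probe, read by luminescence, with a ten-point dose-response. Each IC50 is the average of triplicate experiments.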
# [9] = tested on: NCI-H460; test: Cytotoxicity against human NCI-H460 cells assessed as reduction in measured protein incubated for 48 hrs by SRB assay; type: functional; conditions: NCI-H460, 48 h, read-out: LC50 (the source's name)
# Procedure, shortened: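 Tested in the NCI-60 panel with a five-dose response curve, each value the mean of 2 experiments.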
# Chain of Cytoplasmic tyrosine-protein kinase BMX (Homo sapiens) (P51813 whole entry): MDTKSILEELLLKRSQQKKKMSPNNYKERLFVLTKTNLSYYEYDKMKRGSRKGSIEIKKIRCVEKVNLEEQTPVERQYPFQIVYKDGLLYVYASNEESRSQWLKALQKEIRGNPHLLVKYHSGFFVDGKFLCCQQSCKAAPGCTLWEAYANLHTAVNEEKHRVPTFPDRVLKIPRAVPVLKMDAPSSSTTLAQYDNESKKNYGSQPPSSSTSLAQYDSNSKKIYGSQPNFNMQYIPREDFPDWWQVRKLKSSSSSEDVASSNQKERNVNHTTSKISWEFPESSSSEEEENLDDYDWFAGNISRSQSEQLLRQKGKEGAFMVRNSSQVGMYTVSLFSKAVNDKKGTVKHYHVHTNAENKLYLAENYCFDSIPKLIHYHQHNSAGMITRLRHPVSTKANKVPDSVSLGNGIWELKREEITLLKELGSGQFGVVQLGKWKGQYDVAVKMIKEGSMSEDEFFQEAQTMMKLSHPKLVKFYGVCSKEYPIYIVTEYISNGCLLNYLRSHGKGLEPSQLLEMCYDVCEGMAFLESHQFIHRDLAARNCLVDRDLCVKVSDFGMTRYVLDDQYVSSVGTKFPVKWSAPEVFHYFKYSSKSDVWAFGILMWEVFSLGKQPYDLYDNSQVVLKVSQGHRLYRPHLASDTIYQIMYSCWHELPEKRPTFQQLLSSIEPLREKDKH
# Chain of Epidermal growth factor receptor (Homo sapiens, UniProt P00533, L858R) (P00533 25-1210 L858R limits assumed): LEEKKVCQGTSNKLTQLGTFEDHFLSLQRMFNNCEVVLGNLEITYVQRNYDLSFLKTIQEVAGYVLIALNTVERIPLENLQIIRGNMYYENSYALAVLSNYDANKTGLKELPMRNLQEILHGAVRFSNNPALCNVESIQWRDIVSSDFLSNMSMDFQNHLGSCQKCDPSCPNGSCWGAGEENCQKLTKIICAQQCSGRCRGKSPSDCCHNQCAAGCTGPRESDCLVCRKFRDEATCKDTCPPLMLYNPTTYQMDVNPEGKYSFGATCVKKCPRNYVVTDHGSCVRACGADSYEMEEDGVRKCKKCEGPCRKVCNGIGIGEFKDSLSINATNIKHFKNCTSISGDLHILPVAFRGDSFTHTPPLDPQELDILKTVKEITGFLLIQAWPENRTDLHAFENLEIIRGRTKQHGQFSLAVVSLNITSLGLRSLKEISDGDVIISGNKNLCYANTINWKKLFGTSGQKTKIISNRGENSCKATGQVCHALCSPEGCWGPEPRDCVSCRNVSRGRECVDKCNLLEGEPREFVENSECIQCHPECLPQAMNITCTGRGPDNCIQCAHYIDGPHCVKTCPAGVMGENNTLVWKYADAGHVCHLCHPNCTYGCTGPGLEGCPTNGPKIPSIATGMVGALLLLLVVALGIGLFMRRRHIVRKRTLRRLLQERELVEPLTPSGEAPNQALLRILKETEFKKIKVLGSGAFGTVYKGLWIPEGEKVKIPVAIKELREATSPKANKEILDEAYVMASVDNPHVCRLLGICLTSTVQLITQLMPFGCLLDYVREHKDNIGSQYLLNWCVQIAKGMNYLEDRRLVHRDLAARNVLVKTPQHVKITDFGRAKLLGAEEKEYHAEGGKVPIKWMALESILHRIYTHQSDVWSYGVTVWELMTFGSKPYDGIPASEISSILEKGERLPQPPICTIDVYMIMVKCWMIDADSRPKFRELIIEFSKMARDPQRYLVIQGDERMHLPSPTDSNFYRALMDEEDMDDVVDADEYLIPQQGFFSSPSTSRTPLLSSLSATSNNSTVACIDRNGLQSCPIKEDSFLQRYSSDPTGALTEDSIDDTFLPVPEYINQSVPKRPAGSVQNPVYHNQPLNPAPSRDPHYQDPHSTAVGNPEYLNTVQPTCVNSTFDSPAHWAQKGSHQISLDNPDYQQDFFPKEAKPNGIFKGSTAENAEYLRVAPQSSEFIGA
# Chain of Tyrosine-protein kinase Tec (Homo sapiens) (P42680 whole entry, the tested form may be a part): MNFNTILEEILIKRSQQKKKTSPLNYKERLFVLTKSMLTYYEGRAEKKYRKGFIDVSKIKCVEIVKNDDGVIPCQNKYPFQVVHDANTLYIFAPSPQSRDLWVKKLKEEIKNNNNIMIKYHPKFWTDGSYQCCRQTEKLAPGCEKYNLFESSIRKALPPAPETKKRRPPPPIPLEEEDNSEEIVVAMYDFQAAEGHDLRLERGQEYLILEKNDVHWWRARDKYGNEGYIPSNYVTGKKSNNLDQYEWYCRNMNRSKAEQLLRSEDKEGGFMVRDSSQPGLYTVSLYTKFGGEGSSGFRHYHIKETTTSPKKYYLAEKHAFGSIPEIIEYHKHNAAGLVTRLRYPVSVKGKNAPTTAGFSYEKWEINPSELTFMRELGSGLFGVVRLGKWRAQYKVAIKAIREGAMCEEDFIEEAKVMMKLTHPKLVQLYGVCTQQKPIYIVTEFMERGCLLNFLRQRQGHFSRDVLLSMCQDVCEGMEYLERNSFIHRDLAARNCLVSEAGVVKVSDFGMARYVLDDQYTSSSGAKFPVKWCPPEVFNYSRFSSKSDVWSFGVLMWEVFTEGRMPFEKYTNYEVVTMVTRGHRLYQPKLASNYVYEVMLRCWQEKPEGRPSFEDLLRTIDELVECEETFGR
# Chain of Epidermal growth factor receptor (Homo sapiens, UniProt P00533, L861Q) (P00533 25-1210 L861Q limits assumed): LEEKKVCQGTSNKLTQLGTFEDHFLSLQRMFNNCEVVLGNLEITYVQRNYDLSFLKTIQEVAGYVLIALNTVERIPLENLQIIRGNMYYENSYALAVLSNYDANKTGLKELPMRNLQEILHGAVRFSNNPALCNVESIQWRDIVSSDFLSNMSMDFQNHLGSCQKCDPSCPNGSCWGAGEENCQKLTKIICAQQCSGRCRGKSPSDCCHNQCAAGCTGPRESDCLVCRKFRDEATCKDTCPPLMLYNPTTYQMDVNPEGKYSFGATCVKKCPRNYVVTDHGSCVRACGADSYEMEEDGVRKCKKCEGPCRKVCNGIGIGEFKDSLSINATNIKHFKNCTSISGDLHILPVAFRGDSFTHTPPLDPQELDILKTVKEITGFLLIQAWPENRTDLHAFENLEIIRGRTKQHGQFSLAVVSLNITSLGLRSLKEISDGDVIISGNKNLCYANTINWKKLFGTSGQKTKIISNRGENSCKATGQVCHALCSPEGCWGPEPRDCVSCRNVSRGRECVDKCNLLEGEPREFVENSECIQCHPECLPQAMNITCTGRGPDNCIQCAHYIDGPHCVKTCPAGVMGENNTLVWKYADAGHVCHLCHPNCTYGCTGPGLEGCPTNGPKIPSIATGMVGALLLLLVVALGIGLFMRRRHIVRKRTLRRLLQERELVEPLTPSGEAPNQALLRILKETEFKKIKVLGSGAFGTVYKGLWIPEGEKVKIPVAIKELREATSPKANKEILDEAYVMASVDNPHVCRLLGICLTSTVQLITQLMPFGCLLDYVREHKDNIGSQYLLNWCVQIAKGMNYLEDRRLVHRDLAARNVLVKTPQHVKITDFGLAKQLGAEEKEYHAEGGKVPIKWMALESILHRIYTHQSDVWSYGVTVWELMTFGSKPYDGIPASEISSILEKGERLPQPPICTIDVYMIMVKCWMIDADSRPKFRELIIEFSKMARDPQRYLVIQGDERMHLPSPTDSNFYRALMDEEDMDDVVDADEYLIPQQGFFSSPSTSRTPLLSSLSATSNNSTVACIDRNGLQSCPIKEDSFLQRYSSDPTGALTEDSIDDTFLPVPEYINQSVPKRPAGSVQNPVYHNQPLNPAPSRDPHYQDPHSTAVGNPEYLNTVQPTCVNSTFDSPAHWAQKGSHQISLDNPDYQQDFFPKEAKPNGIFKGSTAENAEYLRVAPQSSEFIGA
# Chain of Epidermal growth factor receptor (Homo sapiens, UniProt P00533, G719C) (P00533 25-1210 G719C limits assumed): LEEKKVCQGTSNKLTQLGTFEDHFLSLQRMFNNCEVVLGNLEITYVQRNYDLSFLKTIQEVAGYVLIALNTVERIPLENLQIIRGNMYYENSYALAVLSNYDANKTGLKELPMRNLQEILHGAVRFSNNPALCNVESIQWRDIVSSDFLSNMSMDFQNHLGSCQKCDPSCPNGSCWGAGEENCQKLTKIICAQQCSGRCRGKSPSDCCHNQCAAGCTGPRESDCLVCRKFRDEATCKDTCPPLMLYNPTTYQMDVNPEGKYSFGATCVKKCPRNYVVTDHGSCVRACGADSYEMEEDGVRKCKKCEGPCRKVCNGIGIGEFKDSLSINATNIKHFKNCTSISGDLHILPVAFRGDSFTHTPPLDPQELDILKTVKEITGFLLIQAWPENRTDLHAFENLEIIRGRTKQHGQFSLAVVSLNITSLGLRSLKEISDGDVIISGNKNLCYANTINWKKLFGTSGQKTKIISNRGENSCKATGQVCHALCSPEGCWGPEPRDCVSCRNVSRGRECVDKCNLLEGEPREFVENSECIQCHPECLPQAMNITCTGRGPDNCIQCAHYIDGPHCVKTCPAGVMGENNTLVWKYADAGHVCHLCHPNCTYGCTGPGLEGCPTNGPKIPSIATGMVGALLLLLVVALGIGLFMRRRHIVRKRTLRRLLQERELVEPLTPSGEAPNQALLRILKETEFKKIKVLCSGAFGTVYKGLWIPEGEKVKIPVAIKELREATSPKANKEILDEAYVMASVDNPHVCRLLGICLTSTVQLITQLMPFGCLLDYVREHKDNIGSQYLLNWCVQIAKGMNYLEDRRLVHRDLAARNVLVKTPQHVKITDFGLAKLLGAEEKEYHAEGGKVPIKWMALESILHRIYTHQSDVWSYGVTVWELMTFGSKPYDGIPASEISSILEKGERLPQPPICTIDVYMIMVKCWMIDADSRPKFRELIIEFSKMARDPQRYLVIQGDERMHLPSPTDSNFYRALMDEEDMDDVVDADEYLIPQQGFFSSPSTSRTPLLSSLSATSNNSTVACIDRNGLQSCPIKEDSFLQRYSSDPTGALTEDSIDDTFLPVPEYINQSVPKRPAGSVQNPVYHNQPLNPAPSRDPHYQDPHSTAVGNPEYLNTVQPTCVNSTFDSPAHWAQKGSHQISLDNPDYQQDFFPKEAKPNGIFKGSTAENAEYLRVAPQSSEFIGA
structure (smiles),measurement,setting,value
CCOc1cc2ncc(C#N)c(Nc3ccc(OCc4cccc(F)c4)c(Cl)c3)c2cc1NC(=O)CC1CCSS1 (centres undefined),Kd,[1],4.8 nM
same,inhibition,[2],10%
same,Kd,[3],13 nM
same,Kd,[4],5.7 nM
same,inhibition,[5],20%
same,Kd,[6],9.6 nM
same,GI50,[7],160 nM
same,Ratio IC50,[8],14.7
same,CC50,[9],1950 nM

# From ChEMBL document CHEMBL4387720, “Lead generation of 1,2-dithiolanes as exon 19 and exon 21 mutant EGFR tyrosine kinase inhibitors” (Bioorg Med Chem Lett, 2019)
